Results published in ChEMBL document CHEMBL1156225, “Ircinialactams: subunit-selective glycine receptor modulators from Australian sponges of the family Irciniidae” (Bioorg Med Chem, 2010).
Active and inactive are the calls of the source. The calls are words filed in the database; no cut-off is given here.

Assays:
Format in all cases: functional, cell-based
[1] = biological target: T1, Glycine receptor subunit alpha-1 (Homo sapiens, UniProt P23415); test: Agonist activity at human recombinant alpha 1 GlyR expressed in HEK293 cells assessed as potentiation of glycine current by whole cell patch clamp assay
T1 sequence (P23415 whole entry): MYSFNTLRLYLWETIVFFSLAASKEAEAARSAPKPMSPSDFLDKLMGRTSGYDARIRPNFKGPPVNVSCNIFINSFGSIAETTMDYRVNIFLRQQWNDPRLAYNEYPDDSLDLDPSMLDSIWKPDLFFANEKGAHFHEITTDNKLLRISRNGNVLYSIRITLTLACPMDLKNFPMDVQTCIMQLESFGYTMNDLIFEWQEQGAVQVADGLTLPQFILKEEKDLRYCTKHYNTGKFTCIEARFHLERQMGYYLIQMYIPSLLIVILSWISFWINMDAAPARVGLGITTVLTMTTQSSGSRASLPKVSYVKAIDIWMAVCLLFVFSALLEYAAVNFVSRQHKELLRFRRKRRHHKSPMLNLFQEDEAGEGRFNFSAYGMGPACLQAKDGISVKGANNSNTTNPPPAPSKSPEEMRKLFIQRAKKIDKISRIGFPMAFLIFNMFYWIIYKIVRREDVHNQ

[2] = biological target: T2, Glycine receptor subunit alpha-3 (Homo sapiens, UniProt O75311); test: Antagonist activity at human recombinant alpha 3 GlyR expressed in HEK293 cells assessed as inhibition of glycine current influx by whole cell patch clamp assay
T2 sequence (O75311 whole entry): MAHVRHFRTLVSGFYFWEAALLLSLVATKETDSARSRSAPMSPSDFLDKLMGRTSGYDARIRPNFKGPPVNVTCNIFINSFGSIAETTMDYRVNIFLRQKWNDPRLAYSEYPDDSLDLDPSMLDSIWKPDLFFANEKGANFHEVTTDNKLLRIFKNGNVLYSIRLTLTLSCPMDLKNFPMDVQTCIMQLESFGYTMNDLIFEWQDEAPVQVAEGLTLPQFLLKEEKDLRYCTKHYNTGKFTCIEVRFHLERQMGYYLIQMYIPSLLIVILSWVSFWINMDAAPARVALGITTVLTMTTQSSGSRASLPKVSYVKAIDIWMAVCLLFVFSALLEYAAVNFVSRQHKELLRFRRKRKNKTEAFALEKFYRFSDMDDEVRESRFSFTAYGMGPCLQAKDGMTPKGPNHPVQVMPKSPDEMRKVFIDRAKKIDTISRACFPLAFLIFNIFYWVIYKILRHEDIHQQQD

[3] = biological target: T1, Glycine receptor subunit alpha-1; test: (§1) Antagonist activity at human recombinant alpha 1 GlyR expressed in HEK293 cells assessed as inhibition of glycine current influx by whole cell patch clamp assay
[4] = biological target: T2, Glycine receptor subunit alpha-3; test: Agonist activity at human recombinant alpha 3 GlyR expressed in HEK293 cells assessed as potentiation of glycine current by whole cell patch clamp assay
[5] = biological target: T3, Glycine receptor subunit alpha-1 (Homo sapiens) (UniProt P23415); test: Antagonist activity at human recombinant alpha 1 GlyR expressed in HEK293 cells assessed as inhibition of glycine current influx up to 30 uM by whole cell patch clamp assay
T3 sequence (whole entry): T1 sequence (P23415 whole entry)

[6] = biological target: T3, Glycine receptor subunit alpha-1 (Homo sapiens); test: Agonist activity at human recombinant alpha 1 GlyR expressed in HEK293 cells assessed as potentiation of glycine current at 100 uM by whole cell patch clamp assay relative to EC20 glycine maximum response
[7] = biological target: T4, Glycine receptor subunit alpha-2 (Homo sapiens) (UniProt P23416); test: Antagonist activity at human recombinant alpha 2 GlyR expressed in HEK293 cells assessed as inhibition of glycine current influx at 10 uM by whole cell patch clamp assay
T4 sequence (whole entry): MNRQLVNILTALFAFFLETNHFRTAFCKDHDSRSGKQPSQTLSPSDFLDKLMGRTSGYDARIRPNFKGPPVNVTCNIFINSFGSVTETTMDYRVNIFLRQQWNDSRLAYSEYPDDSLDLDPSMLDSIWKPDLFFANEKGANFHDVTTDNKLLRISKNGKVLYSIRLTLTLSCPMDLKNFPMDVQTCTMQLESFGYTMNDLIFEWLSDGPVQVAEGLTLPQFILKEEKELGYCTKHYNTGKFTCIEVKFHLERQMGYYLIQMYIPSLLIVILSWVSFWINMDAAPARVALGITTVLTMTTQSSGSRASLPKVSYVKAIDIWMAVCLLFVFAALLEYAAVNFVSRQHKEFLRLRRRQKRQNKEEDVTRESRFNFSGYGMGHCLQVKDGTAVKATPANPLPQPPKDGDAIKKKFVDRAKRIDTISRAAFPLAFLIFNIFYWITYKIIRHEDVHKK

[8] = biological target: T3, Glycine receptor subunit alpha-1 (Homo sapiens); test: Agonist activity at human recombinant alpha 1 GlyR expressed in HEK293 cells assessed as potentiation of glycine current up to 100 uM by whole cell patch clamp assay
[9] = biological target: T3, Glycine receptor subunit alpha-1 (Homo sapiens); test: Agonist activity at human recombinant alpha 1 GlyR expressed in HEK293 cells assessed as potentiation of glycine current at 1 to 10 uM by whole cell patch clamp assay
[10] = biological target: T5, Glycine receptor subunit alpha-3 (Homo sapiens) (UniProt O75311); test: Agonist activity at human recombinant alpha 3 GlyR expressed in HEK293 cells assessed as potentiation of glycine current at 100 uM by whole cell patch clamp assay relative to EC20 glycine maximum response
T5 sequence (whole entry): T2 sequence (O75311 whole entry)

[11] = biological target: T5, Glycine receptor subunit alpha-3 (Homo sapiens); test: Agonist activity at human recombinant alpha 3 GlyR expressed in HEK293 cells assessed as potentiation of glycine current up to 100 uM by whole cell patch clamp assay
[12] = biological target: T4, Glycine receptor subunit alpha-2 (Homo sapiens); test: Antagonist activity at human recombinant alpha 2 GlyR expressed in HEK293 cells assessed as inhibition of glycine current influx by whole cell patch clamp assay
Summary of the method: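 HEK293 cells transiently expressing α2 GlyR, recorded by conventional whole-cell patch clamp. Current was activated with EC20 glycine (50 µM), and compound was applied at 10 µM together with glycine. Response is expressed as % of control glycine current, averaged from six cells.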

[13] = biological target: T3, Glycine receptor subunit alpha-1 (Homo sapiens); test: as §1

SMILES	EC50 ([1]; hek293)	IC50 ([2]; hek293)	IC50 [3]	EC50 [4]	IC50 ([2]; read-out: IC50) [µM]	further results
CC1=C(O)/C(=C/C(C)/C=C/C=C(\C)CCCC(C)CCCc2ccoc2)OC1=O (stereo unspecified)	Not Active	Not Active	Not Active	Not Active	–	–
C/C(=C\CCC1=CCN(CC(=O)O)C1=O)CC/C=C(\C)CCC[C@H](C)CC(=O)O [IRCINIALACTAM C]	Not Active	–	Not Active	Not Active	30	–
CC1=C(O)/C(=C/[C@@H](C)CCC/C(C)=C/CCC(C)(O)CCCc2ccoc2)OC1=O (stereo partly specified)	–	–	Not Active	Not Active	7	EC50 ([1]; read-out: EC50): 1.2 µM; Activity [5]: Active; Activity [6]: 215%; inhibition [7]: 87%
CC1=C(O)/C(=C/[C@@H](C)CCC/C(C)=C/CC/C(C)=C/CCC2=CCN(CC(=O)O)C2=O)OC1=O [IRCINIALACTAM A]	–	–	Not Active	Not Active	30	Activity [8]: inactive; Activity [6]: 140%
CC(C)(C)C1(O)CC[S+]([O-])CC1 (stereo unspecified)	–	–	–	–	–	Activity [9]: 135%
CC1=C(O)/C(=C/[C@@H](C)CCC/C(C)=C/CCC(C)(O)CCCC2=CC(=O)N(CC(=O)O)C2)OC1=O (stereo partly specified) [8-HYDROXYIRCINIALACTAM B]	–	Not Active	Not Active	–	–	EC50 ([1]; read-out: EC50): 0.5 µM; Activity [10]: 183%; Activity [11]: inactive; Activity [6]: 330%
Cc1c(C(=O)c2cccc3ccccc23)c2cccc3c2n1[C@H](CN1CCOCC1)CO3	–	–	–	–	–	Activity [12]: Active; Activity [5]: inactive; Activity [13]: Active
CCOC(=O)C(O)(C[C@@H](C)CCC/C(C)=C/CC/C(C)=C/CCC1=CCN(CC(=O)O)C1=O)C(C)(O)C(=O)O (stereo partly specified) [IRCINIALACTAM D]	Not Active	–	Not Active	Not Active	30	–
CC1=C(O)/C(=C/[C@@H](C)CCC/C(C)=C/CCC(C)(O)CCCC2=CCN(CC(=O)O)C2=O)OC1=O (stereo partly specified) [8-HYDROXYIRCINIALACTAM A]	–	Not Active	Not Active	Not Active	–	Activity [8]: inactive; Activity [6]: 217%
CC1=C(O)/C(=C/C(C)/C=C/C=C(\C)CCCc2coc(Cc3ccoc3)c2)OC1=O (stereo unspecified) [COMETIN A]	Not Active	Not Active	Not Active	Not Active	–	–
CC1=C(O)/C(=C/[C@@H](C)CCC/C(C)=C/CC/C(C)=C/CCc2ccoc2)OC1=O	Not Active	Not Active	Not Active	Not Active	–	–
CCCCCCC(C)(C)c1cc(OC)c([C@H]2C=C(CO)[C@@H]3C[C@H]2C3(C)C)c(OC)c1	–	–	–	–	–	Activity [12]: Active; Activity [5]: inactive; Activity [13]: Active
CCCCCCC(C)(C)c1cc(O)c2c(c1)OC(C)(C)[C@@H]1CC=C(CO)C[C@@H]21	–	–	–	–	–	Activity [12]: Active; Activity [5]: inactive; Activity [13]: Active
CC1=C(O)/C(=C/[C@@H](C)CCC/C(C)=C\CC/C(C)=C/CCc2ccoc2)OC1=O	Not Active	Not Active	Not Active	Not Active	–	–
C/C(=C\CCC1=CCN(CC(=O)O)C1=O)CC/C=C(\C)CCC[C@@H](C)CC(=O)O	Not Active	–	Not Active	Not Active	30	–
